Data set [1] in a line: solubility on formulation. Format: physicochemical. The conditions noted are these: for water solubility (ease of formulation): PEG moiety instead of methoxy in the B ring; for solubility when formulated: 10% DMSO/ 10% solutol/ 80% PBS formulation mixture.
A further data set deals with latent EBV. Nature of the data set: cell based reactivation, Western blot analysis. Details: species or system Epstein-Barr virus. The conditions noted are these: compared with methoxy substituted counterparts; data not shown.
The test system of data set [2] is latent EBV in MutuI cells. The conditions noted are these: typical; cited from earlier work.
In data set [3] the test system is latent EBV in MutuI cells. Nature of the data set: EBV lytic reactivation, MutuI cell based assay. Also noted: species or system Epstein-Barr virus. The settings on record: for potency in EBV reactivation relative to 12: analogs of 12.
A short description of a further data set: plasma stability, mouse. In kind it is in vitro ADME.
Another data set is described as follows: plasma stability, human. In kind it is in vitro ADME.
In data set [4] the test system is latent EBV in SNU719 gastric carcinoma tumors. Nature of the data set: SNU719 gastric carcinoma xenograft, BZLF1 immunoblot of tumors. Format: in vivo. The conditions noted are these: NSG mice, 30 mg/kg i.p. once per day, 4 days. A digest of the protocol: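 SNU719 gastric carcinoma cells (1×10^7) injected subcutaneously into left and right flanks of NSG mice (both sexes, 8-10 weeks old). From 28 days post-injection, test compound given i.p. at 30 mg/kg once daily; controls were vehicle (5% DMSO/5% Solutol) and PBS. Tumors collected after 4 days of treatment and homogenized. Immunoblot for lytic BZLF1 (Z), with β-actin as loading control.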

The nature of data set [5]: liver microsomal stability, mouse. In kind it is in vitro ADME. The conditions noted are these: microsomes.
The nature of data set [6]: liver microsomal stability, human. In kind it is in vitro ADME. The conditions noted are these: microsomes.
For the next data set, the system named is EBV-positive cells. The conditions noted are these: combination with Ganciclovir; cited from earlier work.

Bounds are passed on as bounds.

Take `COCCOCCOCCOc1ccc(C2c3[nH]c4ccc(Cl)cc4c3CCN2C(=O)Nc2ccccc2C(=O)OC)cc1` (stereo not drawn) [Compound 21]: in data set [1], the “water solubility (ease of formulation)” value is listed as “significantly improved water solubility”. The “activity by Western blot analysis” value with latent EBV is listed as “comparable activity to their methoxy substituted counterparts”.
In the case of `CCCCCCCCCCCCCC(=O)O[C@@H]1[C@@H](C)[C@@]2(O)[C@@H](C=C(CO)C[C@]3(O)C(=O)C(C)=C[C@@H]23)[C@@H]2C(C)(C)[C@]12OC(C)=O` [TPA, 12-O-tetradecanoylphorbol-13-acetate], the “concentration required to trigger the latent to lytic switch” value in data set [2] is “millimolar concentrations”.
On to `COc1ccc(C2c3[nH]c4ccc(Cl)cc4c3CCN2C(=O)c2cccc(CN3CCOCC3)c2)cc1` (stereo not drawn) [Compound 18], for which the solubility when formulated entry in data set [1] is given as “more soluble”. Moreover, the “potency in EBV reactivation relative to 12” value in data set [3] was “maintained potency”.
On to `COc1ccc(C2c3[nH]c4ccc(Cl)cc4c3CCN2C(=O)c2cccc(OC)c2)cc1` (stereo not drawn) [Compound 12], for which the “Plasma Stability Mouse” value in the data set “plasma stability, mouse” was more than 6 h. For the same compound, the “Plasma Stability Human” value in “plasma stability, human” is more than 6 h.
Regarding `COc1cccc(C(=O)N2CCc3c([nH]c4ccc(Cl)cc34)C2c2ccc(O)cc2)c1` (stereo not drawn) [Compound 20], the “EBV reactivation in tumors (presence of lytic protein BZLF1)” value in [4] is “modestly reactivates EBV”. For the same compound, the solubility when formulated entry in [1] is “more soluble”. Further, the “potency in EBV reactivation relative to 12” value in data set [3] is “maintained potency”.
As to `O=C(c1cccc(CN2CCOCC2)c1)N1CCc2c([nH]c3ccc(Cl)cc23)C1c1ccc(Cl)cc1` (stereo not drawn) [Compound 19], the solubility when formulated result in data set [1] is “more soluble”. Further, in [3], the “potency in EBV reactivation relative to 12” value is given as “maintained potency”.
On to `COCCOCCOCCOc1ccc(C2c3[nH]c4ccc(Cl)cc4c3CCN2C(=O)Nc2ccccc2Cl)cc1` (stereo not drawn) [Compound 22], for which the “water solubility (ease of formulation)” value in [1] was “significantly improved water solubility”. Besides, the “activity by Western blot analysis” value in the data set on latent EBV is listed as “comparable activity to their methoxy substituted counterparts”.
For the compound `COC(=O)c1ccccc1NC(=O)N1CCc2c([nH]c3ccc(Cl)cc23)C1c1ccc(OC)cc1` (stereo not drawn) [Compound C60], the “Plasma Stability Mouse” value in the data set “plasma stability, mouse” is more than 6 h. Further, the “Liver Microsomal Stability Mouse CLint” value in [5] was less than 0.5. Moreover, the “Liver Microsomal Stability Human CLint” value in data set [6] is reported as 0.93. Besides, the EC50 in data set [3] (human gammaherpesvirus 4, MUTU-I, read-out: potency in cells) is 150 to 200 nM. For the same compound, in the data set on EBV-positive cells, the “synergy with GCV in killing EBV-positive cells” value is on record as “functions synergistically with Ganciclovir (GCV) to selectively kill EBV-positive cells”. Also, the “Plasma Stability Human” value in the data set “plasma stability, human” was more than 6 h.
Take `CCCC(=O)[O-].[Na+]` [NaB, sodium butyrate]: in data set [2], the “concentration required to trigger the latent to lytic switch” value is “millimolar concentrations”.

Source of the values: article PMC6690763 (Bioorganic & medicinal chemistry letters, 2019).
